Data set [1] has as its system Canis familiaris. As to the kind of experiment: Toxicity in mongrel dog assessed as change in blood pressure at 17 umol/kg, iv for 10 mins. It counts as organism-based, Canis lupus familiaris. As to conditions: in vivo.
Data set [2] deals with Canis familiaris. The data set can be described thus: Diuretic activity in mongrel dog assessed as decrease in glomerular filtration rate during 2 hrs period at 17 umol/kg, iv for 10 mins. It counts as functional, organism-based. As to conditions: Canis lupus familiaris, Urine. An outline of the steps: (§1)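 Single 17.0 μmol/kg iv dose in 10 mL 0.9% saline, given over 10 min; sodium salts formed with NaHCO3 where needed. GFR from plasma and urine inulin; Na by flame photometry. Changes per kg computed for each 10-min period after dosing minus the predrug period; mean Δ ± SEM, paired comparison, p < 0.05.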

Data set [3] in a line: Solubility of the compound in 0.9% saline. It counts as physicochemical. The settings on record: buffer.
Data set [4] can be described thus: Metabolic stability in dog urine assessed as ethacrynic acid release after 72 hrs at pH 7 +/- 0.5 by NMR/TLC analysis. It counts as ADME, tissue-based, Canis lupus familiaris. The settings on record: pH 7, 72 h.
Data set [5] has as its system Canis familiaris. As to the kind of experiment: Inhibition of ethacrynic acid-induced diuresis in mongrel dog assessed as decrease in glomerular filtration rate during 2 hrs period at 17 umol/kg, iv for 10 mins. The data set is classed as organism-based, Canis lupus familiaris. The settings on record: in vivo. An outline of the steps:
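Dogs received 17.0 μmol/kg iv over 10 min, and renal parameters were followed for 2 h. Sodium ethacrynate, 3.3 μmol/kg iv in 10 mL saline over 10 min, was then given. Inulin GFR/kg and Na excretion/kg were taken per 10-min period as change from the predrug value; mean Δ ± SEM; paired comparison, p < 0.05.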

Data set [6] has as its system Canis familiaris. As to the kind of experiment: Toxicity in mongrel dog assessed as increase in systolic pressure at 17 umol/kg, iv for 10 mins. It counts as organism-based, Canis lupus familiaris. As to conditions: in vivo.
The test system of data set [7] is Canis familiaris. As to the kind of experiment: Toxicity in mongrel dog assessed as increase in diastolic pressure at 17 umol/kg, iv for 10 mins. The data set is classed as organism-based, Canis lupus familiaris. The settings on record: in vivo.
A short description of data set [8]: Biotransformation in mongrel dog assessed as ethacrynic acid-glutathione in urine at 17 umol/kg, iv for 10 mins after 2 hrs. As to conditions: in vivo. It counts as ADME, organism-based, Canis lupus familiaris. In outline:
(§2)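 Dogs given 17.0 μmol/kg iv in 10 mL 0.9% saline, prepared 3–5 min before dosing and infused over 10 min. Urine collected for 2 h after dosing and freeze-dried in 1-h portions; control urine from nine 10-min predrug periods handled the same way. Residues taken up in H2O and run on cellulose TLC in n-BuOH–C6H6–MeOH–H2O (20:10:12.5:10); spots located by UV and ninhydrin.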

Data set [9] can be described thus: Biotransformation in mongrel dog assessed as ethacrynic acid-cysteine in urine at 17 umol/kg, iv for 10 mins after 2 hrs. As to conditions: in vivo. The data set is classed as ADME, organism-based, Canis lupus familiaris. An outline of the steps:
as §2

The test system of data set [10] is Canis familiaris. As to the kind of experiment: Diuretic activity in mongrel dog assessed as decrease in rate of sodium excretion during 2 hrs period at 17 umol/kg, iv for 10 mins. The settings on record: Canis lupus familiaris, Urine. The data set is classed as functional, organism-based. An outline of the steps:
as §1

Molecules are shown by their SMILES. Active and inactive are the calls of the source. The calls are words filed in the database; no cut-off is given here.

On to `C=C(CC)C(=O)c1ccc(OCC(=O)[O-])c(Cl)c1Cl.[Na+]` [ETHACRYNATE SODIUM], for which the Activity result in data set [1] is listed as “Non-toxic”. Moreover, the outcome in [2] was Active.

For the molecule `CCC(CN(C)C)C(=O)c1ccc(OCC(=O)O)cc1.Cl` (stereo not given), the Activity entry in data set [1] and in data set [5] was “Non-toxic” each time. In data set [3], the solubility entry is on record as “soluble”. For the same molecule, the Stability result in data set [4] is reported as “Stable”. Moreover, in data set [2], the result was inactive.

Turning to `C=C(C)C(=O)c1ccc(OCC(=O)[O-])c(Cl)c1Cl.[Na+]`, the Activity entry in data set [6] and in data set [7] was “Toxic” in each case. In data set [2], the result was Active.

Consider `CCC(CN(C)C)C(=O)c1ccc(OCC(=O)O)c(Cl)c1Cl.Cl` (stereo not given), for which, in data set [1], the Activity result was “Non-toxic”. Also, the solubility entry in data set [3] is “soluble”. Also, the Drug metabolism entry in data set [8] and in [9] was “metabolite_detected” in each case. For the same molecule, the Stability entry in [4] is “Unstable”. Also, the outcome in [2] was Active.

`CN(C)CC(C)(C)C(=O)c1ccc(OCC(=O)O)c(Cl)c1Cl.Cl`: the Activity result in data set [1] is listed as “Non-toxic”; in data set [5], “Toxic”. The solubility result in data set [3] was “soluble”. The Stability entry in data set [4] is given as “Stable”. Also, the result in data set [2] and in [10] was inactive.

On to `C=C(CC)C(=O)c1ccc(OCC(=O)[O-])cc1.[Na+]`, for which the Activity result in [1] and in [5] was “Non-toxic” throughout. Also, in data set [2], the outcome was inactive.
